Laboratory results taken from paper PMC7114172 (ACS Omega, 2020).
Bridge positions count the residues as written; N and C are the ends. Square brackets hold non-standard residues; d marks the D form. Ends that are not written are not given here. Peptide text beside a SMILES is read from it. * marks the point of attachment. Myristoyl = CCCCCCCCCCCCCC(=O)*; Phe(ol) = N[C@H](CO)Cc1ccccc1; Aib = CC(C)(N)C(=O)O; NHCH2CH2OH = OCCN*; For = O=C*

Key:
S. aureus (ATCC 8530) = conditions: concentration at which no viable colonies are formed; 10 mM phosphate buffer pH 7.4; cited from earlier work
[1] = test system: E. coli K-12 strain MG1655 (CGSC-7740); conditions: concentration at which no viable colonies are formed; 10 mM phosphate buffer pH 7.4; cited from earlier work
LPS E. coli K-235 = test: LPS binding, dansyl cadaverine; design: species or system Escherichia coli; conditions: LPS E. coli K-235 280 μg/mL, DC 12 μM, 10 mM phosphate buffer pH 7.4, 25 °C
Summary of the method: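 Test peptide was added in small successive aliquots to a preformed DC:LPS complex. […] Excitation was at 340 nm and emission scanned 420–600 nm (slits 2.5/5 nm). Probe occupancy was calculated as (F−F0)/(Fmax−F0), where F0 is DC alone, Fmax is DC at maximum LPS, and F is DC–LPS at each peptide concentration. A positive-control peptide was run first.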

Row | Molecule | MBC, S. aureus (S. aureus (ATCC 8530)) | MBC, E. coli [1] | Relative binding affinity to LPS (DC displacement) (LPS E. coli K-235)
1 | Myristoyl-SCLPKEEQIGKSTRGRKCRRKK (disulfide 2-18 (inferred)) [MPhd3] | 4 µM | 4 µM | –
2 | cyclized isooctanoyl BTBB(BF^dLBBT) (lariat or depsi) [polymyxin B] | – | – | strong binding compared to HBD2-3 as well as LL37 and melittin
3 | CC(C)C[C@@H](NC(=O)[C@H](C)NC(=O)CNC(=O)[C@@H](NC=O)C(C)C)C(=O)N[C@@H](C)C(=O)N[C@@H](C(=O)N[C@H](C(=O)N[C@@H](C(=O)N[C@@H](Cc1c[nH]c2ccccc12)C(=O)N[C@H](CC(C)C)C(=O)N[C@@H](Cc1c[nH]c2ccccc12)C(=O)N[C@H](CC(C)C)C(=O)N[C@@H](Cc1c[nH]c2ccccc12)C(=O)N[C@H](CC(C)C)C(=O)N[C@@H](Cc1c[nH]c2ccccc12)C(=O)NCCO)C(C)C)C(C)C)C(C)C [gramicidin A] (For-VGA[dL]A[dV]V[dV]W[dL]W[dL]W[dL]W-NHCH2CH2OH; N-terminus and C-terminus assumed) | – | – | weak affinity as compared to polymyxin B
4 | Myristoyl-FCPRRYKQIGTGLPGTKCK (disulfide 2-18 (inferred)) [MPhd2] | 5 µM | 6 µM | –
5 | CC(=O)NC(C)(C)C(=O)N1CCC[C@H]1C(=O)NC(C)(C)C(=O)N[C@@H](C)C(=O)NC(C)(C)C(=O)N[C@@H](C)C(=O)N[C@@H](CCC(N)=O)C(=O)NC(C)(C)C(=O)N[C@H](C(=O)NC(C)(C)C(=O)NCC(=O)N[C@@H](CC(C)C)C(=O)NC(C)(C)C(=O)N1CCC[C@H]1C(=O)N[C@H](C(=O)NC(C)(C)C(=O)NC(C)(C)C(=O)N[C@@H](CCC(=O)O)C(=O)N[C@@H](CCC(N)=O)C(=O)N[C@H](CO)Cc1ccccc1)C(C)C)C(C)C [alamethicin] (Ac-[Aib]P[Aib]A[Aib]AQ[Aib]V[Aib]GL[Aib]PV[Aib][Aib]EQ[Phe(ol)]; N-terminus assumed) | – | – | weak affinity as compared to polymyxin B
6 | ACPIFTKIQGTYRGKAKCK (disulfide 2-18 (inferred)) [Phd1] | 20 µM | 19 µM | more affinity as compared to Phd2-3 and MPhd2-3
7 | Myristoyl-ACPIFTKIQGTYRGKAKCK (disulfide 2-18 (inferred)) [MPhd1] | 5 µM | 5 µM | more affinity as compared to Phd2-3 and MPhd2-3
